Calls of active or inactive are those of the source. The rule behind the calls is not given here.

The subject of the first assay is CCF-STTG1. The experiment in a line: Induction of apolipoprotein E secretion from human CCF-STTG1 cells at 30 uM after 96 hrs by ELISA relative to control. Format: functional. In a few lines: (§1)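 Human CCF-STTG1 astrocytoma cells were incubated with test compounds at concentrations of up to 40 μM for 96 h, and apolipoprotein E secretion was then measured. The assay was also applied to fractions.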
A general note: ELISA stands for enzyme-linked immunosorbent assay.
In the case of `CN(C)CCCOc1c(Br)cc(CCN(C)C)cc1Br` [APLYSAMINE], the “fold change (FC)” value stood at 2.

Another assay deals with CCF-STTG1. Nature of the assay: Induction of apolipoprotein E secretion from human CCF-STTG1 cells up to 40 uM after 96 hrs by ELISA. In kind it is functional, cell-based. In a few lines: as §1
As for `COc1ccc(/C=C/C(=O)NCCCC[C@@H](N)C(=O)O)cc1Br`, the outcome was inactive.

`CNCCc1cc(Br)c(OCCCN(C)C)c(Br)c1`: the result was inactive.

Take `COc1c(Br)cc(C(=O)O)cc1Br`: the result was inactive.

In the case of `COc1ccc(C[C@H](N)C(=O)NCCc2cc(Br)c(OCCCN(C)C)c(Br)c2)cc1Br`, the result was inactive.

Regarding `COc1ccc(CC(C(=O)O)[N+](C)(C)C)cc1Br` (stereo not given), the outcome was inactive.

In the case of `COc1ccc(/C=C/C(=O)NCCCCC(=O)O)cc1Br`, the outcome was inactive.

As for `COc1c(Br)cc(/C=C/C(=O)NCCCC[C@@H](N)C(=O)O)cc1Br`, the outcome was inactive.

On to `CN(C)CCCOc1c(Br)cc(CC[N+](C)(C)O)cc1Br`, for which the outcome was inactive.

In the case of `CN(C)CCc1cc(Br)c(O)c(Br)c1`, the outcome was inactive.

These data come from ChEMBL document CHEMBL3286350, “Aplysinellamides A-C, bromotyrosine-derived metabolites from an Australian Aplysinella sp. marine sponge” (2014).
